Data taken from ChEMBL document CHEMBL1125041, “New inhibitors of renin that contain novel phosphostatine Leu-Val replacements” (J Med Chem, 1990).

Legend:
[1] = biological target: T1, Renin (Homo sapiens, UniProt P00797); test: Inhibition of purified human renal renin at pH 6.
T1 sequence (P00797 whole entry): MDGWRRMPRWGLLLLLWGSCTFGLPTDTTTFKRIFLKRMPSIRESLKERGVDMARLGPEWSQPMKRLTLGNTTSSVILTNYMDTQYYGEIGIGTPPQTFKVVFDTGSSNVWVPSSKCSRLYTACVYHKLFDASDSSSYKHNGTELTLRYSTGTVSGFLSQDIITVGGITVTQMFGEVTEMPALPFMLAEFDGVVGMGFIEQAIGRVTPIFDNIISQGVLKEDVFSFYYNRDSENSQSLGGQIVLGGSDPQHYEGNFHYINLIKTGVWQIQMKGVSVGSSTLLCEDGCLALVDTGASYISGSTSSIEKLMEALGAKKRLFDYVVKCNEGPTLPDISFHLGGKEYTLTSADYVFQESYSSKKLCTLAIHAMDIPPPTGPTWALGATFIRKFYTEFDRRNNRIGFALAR
In short: (§1)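 Purified human renal renin enzyme assay at pH 6.0, following a previously described method. IC50 values were determined. Where IC50 exceeded 10^-6 M, no IC50 was determined and percent inhibition was reported at the stated concentration.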

[2] = biological target: T2, Cathepsin D (Bos taurus) (UniProt P80209); test: Tested for inhibition of Cathepsin D from bovine was determined at 10e-5 M
T2 sequence (whole entry): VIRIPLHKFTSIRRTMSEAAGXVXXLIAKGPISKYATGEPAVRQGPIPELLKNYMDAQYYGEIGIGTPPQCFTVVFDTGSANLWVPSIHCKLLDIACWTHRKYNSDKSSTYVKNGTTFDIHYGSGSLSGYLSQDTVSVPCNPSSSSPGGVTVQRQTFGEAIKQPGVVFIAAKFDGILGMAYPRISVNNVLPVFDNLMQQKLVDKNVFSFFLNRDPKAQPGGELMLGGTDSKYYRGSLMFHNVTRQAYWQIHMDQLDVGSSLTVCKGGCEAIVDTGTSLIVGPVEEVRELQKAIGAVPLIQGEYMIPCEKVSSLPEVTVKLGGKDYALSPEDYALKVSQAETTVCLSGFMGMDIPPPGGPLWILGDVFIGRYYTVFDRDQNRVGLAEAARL

[3] = biological target: Pepsin A (Sus scrofa) (UniProt P00791); test: In vitro inhibitory activity against porcine pepsin was determined at 10e-5 M
Sequence of Pepsin A (Sus scrofa) (P00791 60-385 limits assumed): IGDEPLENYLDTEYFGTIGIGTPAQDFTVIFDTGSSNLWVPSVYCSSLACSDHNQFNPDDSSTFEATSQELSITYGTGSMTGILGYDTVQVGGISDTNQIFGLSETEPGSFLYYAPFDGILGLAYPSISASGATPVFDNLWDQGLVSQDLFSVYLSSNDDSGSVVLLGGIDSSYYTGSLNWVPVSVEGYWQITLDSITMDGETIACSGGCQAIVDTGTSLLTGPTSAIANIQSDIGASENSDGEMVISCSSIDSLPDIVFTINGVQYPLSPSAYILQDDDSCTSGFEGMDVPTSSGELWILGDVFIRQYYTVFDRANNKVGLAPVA

[4] = biological target: T3, Renin (Homo sapiens) (UniProt P00797); test: The compound was tested in vitro for inhibition of purified human renal renin at pH 6 and a concentration of 10e-6 M; in short: as §1
T3 sequence (whole entry): T1 sequence (P00797 whole entry)

[5] = biological target: T2, Cathepsin D (Bos taurus); test: Tested for inhibition of Cathepsin D from bovine at a concentration of 10e-5 M
[6] = biological target: Pepsin A (Sus scrofa) (UniProt P00791); test: Inhibitory activity against Porcine pepsin at a concentration of 10e-5 M

Compound | IC50 [1] [nM] | other results
COP(=O)(C[C@@H](O)[C@H](CC1CCCCC1)NC(=O)[C@H](Cc1c[nH]cn1)NC(=O)[C@H](Cc1ccccc1)NC(=O)OC(C)(C)C)OC | 90 | –
COP(=O)(C[C@H](O)[C@H](CC1CCCCC1)NC(=O)[C@H](Cc1c[nH]cn1)NC(=O)[C@H](Cc1ccccc1)NC(=O)CC(C)(C)C)OC | 47 | inhibition [2]: 6%; inhibition [3]: 3%
COP(=O)(C[C@H](O)[C@H](Cc1ccccc1)NC(=O)[C@H](Cc1c[nH]cn1)NC(=O)[C@H](Cc1ccccc1)NC(=O)OC(C)(C)C)OC | 1500 | –
COP(=O)(CC(O)[C@H](Cc1ccccc1)NC(=O)[C@H](C)NC(=O)C(Cc1ccccc1)NC(=O)OC(C)(C)C)OC (stereo partly specified) | 15000 | –
CC(C)(C)OC(=O)N[C@@H](Cc1ccccc1)C(=O)N[C@@H](Cc1c[nH]cn1)C(=O)N[C@@H](CC1CCCCC1)[C@@H](O)CP(C)(C)=O (stereo in doubt; 23) | – | inhibition [4]: 24%
CCOC(=O)N[C@@H](Cc1ccccc1)C(=O)N[C@@H](Cc1c[nH]cn1)C(=O)N[C@@H](CC1CCCCC1)[C@@H](O)CP(=O)(OC)OC | 50 | inhibition [2]: 0%; inhibition [3]: 4%
COP(=O)(O)C[C@H](O)[C@H](CC1CCCCC1)NC(=O)[C@H](CC(C)C)NC(=O)[C@H](Cc1ccccc1)NC(=O)OC(C)(C)C | 350 | –
CC(C)OP(=O)(C[C@H](O)[C@H](CC1CCCCC1)NC(=O)[C@H](Cc1c[nH]cn1)NC(=O)[C@H](Cc1ccccc1)NC(=O)OC(C)(C)C)OC(C)C | 1500 | –
COP(=O)(C[C@H](O)[C@H](CC1CCCCC1)NC(=O)[C@H](CC(C)C)NC(=O)[C@H](Cc1ccccc1)NC(=O)OC(C)(C)C)OC | 20 | inhibition [2]: 86%; inhibition [3]: 21%
CCOP(=O)(C[C@H](O)[C@H](CC1CCCCC1)NC(=O)[C@H](Cc1c[nH]cn1)NC(=O)[C@H](Cc1ccccc1)NC(=O)OC(C)(C)C)OCC | 72 | inhibition [5]: 0%; inhibition [6]: 0%
CC(C)(C)OC(=O)N[C@@H](Cc1ccccc1)C(=O)N[C@@H](Cc1c[nH]cn1)C(=O)N[C@@H](CC1CCCCC1)[C@@H](O)CP1(=O)OCCCO1 | 80 | inhibition [2]: 0%; inhibition [3]: 2%
COP(=O)(C[C@H](O)[C@H](CC1CCCCC1)NC(=O)[C@H](Cc1c[nH]cn1)NC(=O)[C@H](Cc1ccccc1)NC(=O)OC(C)(C)C)OC | 39 | –
CC(C)(C)OC(=O)N[C@@H](Cc1ccccc1)C(=O)N[C@@H](Cc1c[nH]cn1)C(=O)N[C@@H](CC1CCCCC1)[C@@H](O)CP(C)(C)=O (stereo in doubt; 24) | – | inhibition [4]: 49%
COP(=O)(C[C@@H](O)[C@H](Cc1ccccc1)NC(=O)[C@H](Cc1c[nH]cn1)NC(=O)[C@H](Cc1ccccc1)NC(=O)OC(C)(C)C)OC | 4000 | –
CCCCOP(=O)(C[C@H](O)[C@H](CC1CCCCC1)NC(=O)[C@H](Cc1c[nH]cn1)NC(=O)[C@H](Cc1ccccc1)NC(=O)OC(C)(C)C)OCCCC | 400 | –
COP(=O)(C[C@H](O)[C@H](CC(C)C)NC(=O)[C@H](Cc1c[nH]cn1)NC(=O)[C@H](Cc1ccccc1)NC(=O)OC(C)(C)C)OC | 5100 | –
